Broadly, the ED50 is the dose that gives a 50% effect, or the effect in half of the subjects.

Type in all cases: functional
Assay [1] has as its system Mus musculus. Kind of assay: Effective dose determined by mouse phenyl-p-benzoquinone writhing (PQW) assay after peroral administration. The note with it: po. A digest of the protocol:
(§1)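 Fasted (17-21 h) female white mice, 5-20 per double-blind test, dosed orally with compound suspended in 1% methylcellulose. 0.20 mL aqueous 0.01% phenyl-p-benzoquinone given i.p. 6 min before a 10-min observation for stretching/writhing. ED50 (dose protecting 50% of mice) calculated by the moving-average method.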

Assay [2] has as its system Rattus norvegicus. In words: Decrease in paw volume by the effect of compound at a dose of 75 mg/kg. In outline: (§2)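 Male Lewis rats (130-150 g) got 0.1 mL adjuvant (heat-killed Mycobacterium butyricum, 5 mg/mL in mineral oil) subplantar in the right hind paw and were left 2 weeks. Groups of 10 matched for severity were dosed orally by gavage (PVA-acacia vehicle, 10 mL/kg) for 7 days. Uninjected left hind paw volume was read the next day. % decrease = (arthritic control − treated)/(arthritic − nonarthritic control) × 100; Student's t-test.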

Assay [3] relates to Mus musculus. Kind of assay: Effective dose by mouse phenyl-p-benzoquinone writhing (PQW)assay after peroral administration; highest dose was tested. The note with it: po. A digest of the protocol: as §1
On the technique in general: An intraperitoneal irritant provokes the stretching counted in writhing tests.

Assay [4] relates to Rattus norvegicus. In words: Effective dose determined against rat adjuvant arthritis after peroral administration. Conditions: po. A digest of the protocol: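 Male Lewis rats (130-150 g) given 0.1 mL Mycobacterium butyricum adjuvant (5 mg/mL in mineral oil) s.c. into the right hind paw; arthritis developed for 2 weeks. Groups of 10 matched for severity were dosed orally by gavage in PVA-acacia vehicle (10 mL/kg) for 7 days. Uninjected left paw volume was measured the day after the last dose. Percent decrease was calculated vs arthritic and nonarthritic controls. ED50 was read from a visually fitted semilog dose-response line.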

Assay [5] has as its system Mus musculus. In words: Effective dose by mouse phenyl-p-benzoquinone writhing (PQW)assay after peroral administration; activity value ranges from (1.2-4.5). Conditions: po.
In assay [6] the test system is Mus musculus. In words: Effective dose by mouse phenyl-p-benzoquinone writhing (PQW)assay after peroral administration; activity value ranges from (10.9-40.0). Conditions: po. A digest of the protocol:
as §1

The test system of assay [7] is Rattus norvegicus. In words: Decrease in paw volume by the effect of compound at a dose of 30 mg/kg. A digest of the protocol:
as §2

For assay [8], the system named is Mus musculus. Kind of assay: Effective dose by mouse phenyl-p-benzoquinone writhing (PQW)assay after peroral administration; 6.8-17.7. Conditions: po.
The subject of assay [9] is Mus musculus. In words: Effective dose by mouse phenyl-p-benzoquinone writhing (PQW)assay after peroral administration; activity value ranges from (9.2 - 43.6). The note with it: po. In outline: as §1
The subject of assay [10] is Mus musculus. In words: Effective dose by mouse phenyl-p-benzoquinone writhing (PQW)assay after peroral administration; activity value ranges from (2.6-10.7). The note with it: po. A digest of the protocol: as §1
The subject of assay [11] is Mus musculus. In words: Effective dose by mouse phenyl-p-benzoquinone writhing (PQW)assay after peroral administration; activity value ranges from (4.8 - 25.4). The note with it: po. In outline: as §1
The subject of assay [12] is Rattus norvegicus. In words: Decrease in paw volume was evaluated at dose 30 mg/kg. A digest of the protocol:
as §2

Assay [13] has as its system Rattus norvegicus. Kind of assay: Decrease in paw volume by the effect of compound at a dose of 25 mg/kg. In outline: as §2
The test system of assay [14] is Mus musculus. In words: Effective dose by mouse phenyl-p-benzoquinone writhing (PQW)assay after peroral administration; activity value ranges from (8.4-80.4). Conditions: po. In outline:
as §1

Assay [15] concerns Rattus norvegicus. In words: Decrease in paw volume was evaluated at dose 50 mg/kg. A digest of the protocol:
as §2

For assay [16], the system named is Mus musculus. In words: Effective dose by mouse phenyl-p-benzoquinone writhing (PQW)assay after peroral administration; activity value ranges from (4.6 - 21.7). The note with it: po. In outline: as §1
In assay [17] the test system is Mus musculus. In words: Effective dose by mouse phenyl-p-benzoquinone writhing (PQW)assay after peroral administration; activity value ranges from (28.6-55.9). The note with it: po. In outline:
as §1

Assay [18] deals with Mus musculus. In words: Effective dose by mouse phenyl-p-benzoquinone writhing (PQW)assay after peroral administration; 3.1-14.0. Conditions: po.
Assay [19] deals with Mus musculus. Kind of assay: Effective dose by mouse phenyl-p-benzoquinone writhing (PQW)assay after peroral administration; 4.5-25.9. Conditions: po.
In assay [20] the test system is Mus musculus. In words: Effective dose by mouse phenyl-p-benzoquinone writhing (PQW)assay after peroral administration; activity value ranges from (15.9-183). The note with it: po. In outline:
as §1

Assay [21] concerns Mus musculus. In words: Effective dose by mouse phenyl-p-benzoquinone writhing (PQW)assay after peroral administration; activity value ranges from (0.66-2.55). The note with it: po.
The test system of assay [22] is Mus musculus. Kind of assay: Effective dose by mouse phenyl-p-benzoquinone writhing (PQW)assay after peroral administration; activity value ranges from (57.4 - 203.2). Conditions: po. In outline: as §1
Assay [23] concerns Mus musculus. Kind of assay: Effective dose by mouse phenyl-p-benzoquinone writhing (PQW)assay after peroral administration; activity value ranges from (18.6-69.6). Conditions: po. In outline: as §1
In assay [24] the test system is Mus musculus. Kind of assay: Effective dose by mouse phenyl-p-benzoquinone writhing (PQW)assay after peroral administration; activity value ranges from (8.8-36.8). Conditions: po. In outline: as §1
Assay [25] concerns Mus musculus. Kind of assay: Effective dose by mouse phenyl-p-benzoquinone writhing (PQW)assay after peroral administration; 0.23-0.53. Conditions: po.
In assay [26] the test system is Mus musculus. Kind of assay: Effective dose by mouse phenyl-p-benzoquinone writhing (PQW)assay after peroral administration; activity value ranges from (0.37-1.22). The note with it: po.

The structures appear in SMILES notation.

Regarding `C[S+]([O-])c1nc(-c2cccc(Cl)c2)c(-c2ccccc2)[nH]1` (stereo not drawn), the median effective dose (ED50) with Mus musculus [1] was over 130 mg/kg. The molecule also displayed a Decrease with Rattus norvegicus [2] of 77%.

For `CS(=O)(=O)c1nc(-c2ccc(F)cc2)c(-c2ccccc2)[nH]1`, the ED50 with Mus musculus [3] is 135 mg/kg; in the assay on Rattus norvegicus [4], over 9 mg/kg.

As to `COc1ccc(-c2nc([S+]([O-])CC(C)=O)[nH]c2-c2ccc(OC)cc2)cc1` (stereo not drawn), the ED50 with Mus musculus [3] was 135 mg/kg; in the assay on Rattus norvegicus [4], 35 mg/kg.

As for `O=S(=O)(c1nc(-c2ccc(Cl)cc2)c(-c2ccc(Cl)cc2)[nH]1)C(F)F`, the ED50 in the assay with Mus musculus [5] worked out at 2.3 mg/kg.

Turning to `O=S(=O)(c1nc(-c2cccc(Cl)c2)c(-c2cccc(Cl)c2)[nH]1)C(F)(F)C(F)F`, the ED50 with Mus musculus [6] is 20.9 mg/kg.

With `COc1ccc(-c2nc([S+]([O-])C(C)C)[nH]c2-c2ccc(OC)cc2)cc1` (stereo not drawn), the ED50 in the assay on Mus musculus [1] is over 130 mg/kg. Moreover, the Decrease in the assay on Rattus norvegicus [7] amounted to 36%.

In the case of `CCSc1nc(-c2ccc(OC)cc2)c(-c2ccc(OC)cc2)[nH]1`, the values for the ED50 with Mus musculus [8] and in the assay on Rattus norvegicus [4] were 11 mg/kg and 5 mg/kg, respectively.

In turn, `O=S(=O)(CC(F)(F)F)c1nc(-c2ccc(F)cc2)c(-c2ccc(F)cc2)[nH]1` returned an ED50 with Mus musculus [9] of 20 mg/kg.

Take `[O-][S+](CC(F)(F)F)c1nc(-c2ccc(Cl)cc2)c(-c2ccc(Cl)cc2)[nH]1` (stereo not drawn): the ED50 in the assay with Mus musculus [10] worked out at 5.3 mg/kg; in the assay with Rattus norvegicus [4], 2.3 mg/kg.

Take `Cc1ccc(-c2nc(S(=O)(=O)C(F)(F)C(F)F)[nH]c2-c2ccc(C)cc2)cc1`: it took a dose of 11 mg/kg to reach the 50% effect level in the assay with Mus musculus [11] (ED50).

In the assay on Mus musculus [1], `COc1ccc(-c2nc(SCSC)[nH]c2-c2ccc(OC)cc2)cc1` registered an ED50 of over 130 mg/kg. In the assay on Rattus norvegicus [12], this molecule registered a Decrease of 46%.

On to `COc1ccc(-c2[nH]c(S(C)(=O)=O)nc2-c2ccccc2)cc1`, for which the Decrease in the assay on Rattus norvegicus [13] came to 33%. This molecule also had an ED50 in the assay with Mus musculus [14] of 26 mg/kg.

Turning to `CSc1nc(-c2cccc(Cl)c2)c(-c2ccccc2)[nH]1`, the Decrease in the assay on Rattus norvegicus [15] is reported as 43%. For the same molecule, the ED50 in the assay with Mus musculus [1] was over 130 mg/kg.

As to `CCS(=O)(=O)c1nc(-c2ccc(OC)cc2)c(-c2ccc(OC)cc2)[nH]1`, the ED50 came out at 6 mg/kg in the assay with Rattus norvegicus [4] and 10 mg/kg with Mus musculus [16].

The molecule `O=S(=O)(c1nc(-c2ccc(C(F)(F)F)cc2)c(-c2ccccc2)[nH]1)C(F)(F)C(F)F` displayed an ED50 in the assay with Mus musculus [17] of 40 mg/kg.

`O=S(=O)(c1nc(-c2ccccc2)c(-c2ccccc2)[nH]1)C(F)(F)C(F)Br` (stereo not drawn) returned a median effective dose (ED50) in the assay on Mus musculus [18] of 6.6 mg/kg.

For `COc1ccc(-c2nc(S(=O)(=O)C(F)(F)C(Br)Br)[nH]c2-c2ccc(OC)cc2)cc1`, the ED50 was 10.8 mg/kg with Mus musculus [19] and over 9 mg/kg in the assay on Rattus norvegicus [4].

For the molecule `[O-][S+](CC(F)(F)F)c1nc(-c2ccccc2)c(-c2ccccc2)[nH]1` (stereo not drawn), the ED50 in the assay on Rattus norvegicus [4] amounted to 75 mg/kg; in the assay on Mus musculus [20], 54 mg/kg.

In the case of `[O-][S+](c1nc(-c2ccc(Cl)cc2)c(-c2ccc(Cl)cc2)[nH]1)C(F)F` (stereo not drawn), the 50% effect level in the assay on Mus musculus [21] (ED50) was put at a dose of 1.3 mg/kg.

Take `CS(=O)(=O)c1nc(-c2ccccc2Cl)c(-c2ccccc2Cl)[nH]1`: the values for the ED50 in the assay with Mus musculus [22] and in the assay on Rattus norvegicus [4] were 108 mg/kg and over 50 mg/kg, respectively.

Regarding `CC[S+]([O-])c1nc(-c2ccc(OC)cc2)c(-c2ccc(OC)cc2)[nH]1` (stereo not drawn), the 50% effect level with Mus musculus [23] (ED50) was put at a dose of 36 mg/kg.

As for `O=S(=O)(c1nc(-c2ccc(F)cc2)c(-c2ccc(C(F)(F)F)cc2)[nH]1)C(F)(F)C(F)F`, the figures for the ED50 in the assay on Mus musculus [24] and in the assay on Rattus norvegicus [4] were 18 mg/kg and over 1 mg/kg, respectively.

`COc1ccc2c(c1)c(CC(=O)O)c(C)n2C(=O)c1ccc(Cl)cc1` [INDOMETHACIN] yielded an ED50 in the assay with Mus musculus [25] of 0.35 mg/kg.

With `O=S(=O)(c1nc(-c2ccc(F)cc2)c(-c2ccc(F)cc2)[nH]1)C(F)(F)C(F)F` [TIFLAMIZOLE], the ED50 with Mus musculus [26] came to 0.67 mg/kg.

The values above are taken from ChEMBL document CHEMBL1123026, “Preparation and antiarthritic and analgesic activity of 4,5-diaryl-2-(substituted thio)-1H-imidazoles and their sulfoxides and sulfones” (1985).
